# What was measured:
# Assay type in all cases: functional
# L1210 [1] = assay: In-vivo antitumor activity against mouse L1210 cells at 60 mg/kg relative to control
# HeLa [2] = assay: Inhibition of cell cycle traverse in human HeLa cells assessed as mitotic index at 100 ug/ml after 16 hrs; design: scale not given: the % may be the effect or the level left
# Outline: (§1)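 HeLa cells were plated at 3.5 × 10^5 per 35-mm dish in Eagle's MEM with 10% fetal calf serum and antibiotics the day before. They were then exposed to drug in the same medium with 0.05 µg/mL colcemid for 16 h. Cells were trypsinized, cytocentrifuged onto slides and fixed in 3:1 MeOH–AcOH. The read-out was the mitotic index, mitotic cells as a percentage of cells counted.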
# L1210 [3] = assay: In-vivo antitumor activity against mouse L1210 cells at 80 mg/kg relative to control
# L1210 [4] = assay: In-vivo antitumor activity against mouse L1210 cells at 100 mg/kg relative to control
# HeLa [5] = assay: Inhibition of cell cycle traverse in human HeLa cells assessed as mitotic index at 200 ug/ml after 16 hrs; design: scale not given: the % may be the effect or the level left; outline: as §1
# HeLa [6] = assay: Growth inhibition of human HeLa cells; details: read-out: ID50
# HeLa [7] = assay: Inhibition of cell cycle traverse in human HeLa cells assessed as mitotic index at 12.5 ug/ml after 16 hrs; design: scale not given: the % may be the effect or the level left
# Outline: (§2)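 HeLa cells (3.5 × 10^5) plated the day before in Eagle's MEM with 10% fetal calf serum and antibiotics. Drug added in the same medium with colcemid 0.05 µg/mL, incubated about 16 h. Cells trypsinized, cytocentrifuged onto slides, fixed in 3:1 MeOH-AcOH. Mitotic and interphase cells counted; mitotic index = % of total. Lower index means greater inhibition of cell cycle traverse.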
# HeLa [8] = assay: Inhibition of cell cycle traverse in human HeLa cells assessed as mitotic index at 25 ug/ml after 16 hrs; design: scale not given: the % may be the effect or the level left; outline: as §2
# HeLa [9] = assay: Inhibition of cell cycle traverse in human HeLa cells assessed as mitotic index at 50 ug/ml after 16 hrs; design: scale not given: the % may be the effect or the level left; outline: as §2
# L1210 [10] = assay: In-vivo antitumor activity against mouse L1210 cells at 20 mg/kg relative to control
Compound,T/C (L1210 [1]),Activity (HeLa [2]),T/C (L1210 [3]),T/C (L1210 [4]),Activity (HeLa [5]),ED50 (HeLa [6]),Activity (HeLa [7]),Activity (HeLa [8]),Activity (HeLa [9]),T/C (L1210 [10])
O=c1[nH]c(=O)n([C@@H]2OCC[C@H]2O)cc1F (relative stereo),108%,64%,98%,96%,34.7%,–,–,–,–,–
O=c1[nH]c(=O)n(C2CCCO2)cc1F (racemic) [TEGAFUR],–,60.3%,102%,–,36%,200 µg/mL,–,–,–,–
O=c1[nH]c(=O)n([C@H]2C[C@@H](O)CO2)cc1F (relative stereo),106%,63.3%,91%,114%,44%,–,–,–,–,–
O=c1[nH]cc(F)c(=O)[nH]1 [FLUOROURACIL],–,–,–,–,–,–,45.7%,35.8%,31.7%,153%
